# Assay results from ChEMBL document CHEMBL1926577, “Novel 1,3,4-heterodiazole analogues: synthesis and in-vitro antitumor activity” (2012).
# How the values were obtained:
# Type in all cases: functional
# MDA-MB-468 = experiment: Growth inhibition of human MDA-MB-468 cells at 10 uM after 48 hrs by coulter counter method; settings: MDA-MB-468, 48 h, read-out: GI
# Method in brief: (§1)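 NCI 60-cell-line panel, single dose. Compound dissolved first in DMSO, then diluted in phosphate-buffered saline so that every final dilution held under 1% DMSO. Duplicate wells received cells at 6 × 10⁴ cells/ml. Controls held PBS/DMSO at the same dilution. Plates were incubated 48 h at 37 °C under 5% CO₂. Cells were then diluted 10-fold in saline and counted on a Coulter counter, with counts corrected for the dilution. Results are given as percent growth inhibition.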
# HCT-15 = experiment: Growth inhibition of human HCT15 cells at 10 uM after 48 hrs by coulter counter method; settings: HCT-15, 48 h, read-out: GI; method in brief: as §1
# SK-MEL-28 = experiment: Growth inhibition of human SK-MEL-28 cells at 10 uM after 48 hrs by coulter counter method; settings: SK-MEL-28, 48 h, read-out: GI; method in brief: as §1
# HL-60(TB) = experiment: Growth inhibition of human HL-60(TB) cells at 10 uM after 48 hrs by coulter counter method; settings: HL-60, 48 h, read-out: GI
# Method in brief: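 Single-dose screen on the NCI 60-line panel (leukemia subpanel). Compound is dissolved in DMSO and diluted in PBS, with final DMSO below 1%. Duplicate wells hold 6 × 10⁴ cells/ml at 37 °C, 5% CO₂, for 48 h. Cells are counted by Coulter counter after 10-fold saline dilution. Read-out is percent growth versus PBS/DMSO controls, expressed as % growth inhibition.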
# Malme-3M = experiment: Growth inhibition of human MALME-3M cells at 10 uM after 48 hrs by coulter counter method; settings: read-out: GI; method in brief: as §1
# SK-MEL-5 = experiment: Growth inhibition of human SK-MEL-5 cells at 10 uM after 48 hrs by coulter counter method; settings: SK-MEL-5, 48 h, read-out: GI; method in brief: as §1
# SN12C = experiment: Growth inhibition of human SN12C cells at 10 uM after 48 hrs by coulter counter method; settings: read-out: GI; method in brief: as §1
# M14 = experiment: Growth inhibition of human M14 cells at 10 uM after 48 hrs by coulter counter method; settings: M14, 48 h, read-out: GI; method in brief: as §1
# SNB-19 = experiment: Growth inhibition of human SNB19 cells at 10 uM after 48 hrs by coulter counter method; settings: SNB-19, 48 h, read-out: GI; method in brief: as §1
# RPMI-8226 = experiment: Growth inhibition of human RPMI8226 cells at 10 uM after 48 hrs by coulter counter method; settings: RPMI-8226, 48 h, read-out: GI; method in brief: as §1
# CCRF-CEM = experiment: Growth inhibition of human CCRF-CEM cells at 10 uM after 48 hrs by coulter counter method; settings: read-out: GI; method in brief: as §1
# SF-268 = experiment: Growth inhibition of human SF268 cells at 10 uM after 48 hrs by coulter counter method; settings: SF-268, 48 h, read-out: GI; method in brief: as §1
# SNB-75 = experiment: Growth inhibition of human SNB75 cells at 10 uM after 48 hrs by coulter counter method; settings: SNB-75, 48 h, read-out: GI; method in brief: as §1
# A498 = experiment: Growth inhibition of human A498 cells at 10 uM after 48 hrs by coulter counter method; settings: A498, 48 h, read-out: GI; method in brief: as §1
# HCT-116 = experiment: Growth inhibition of human HCT116 cells at 10 uM after 48 hrs by coulter counter method; settings: HCT-116, 48 h, read-out: GI; method in brief: as §1
# UO-31 = experiment: Growth inhibition of human UO31 cells at 10 uM after 48 hrs by coulter counter method; settings: UO-31, 48 h, read-out: GI; method in brief: as §1
# MCF7 = experiment: Growth inhibition of human MCF7 cells at 10 uM after 48 hrs by coulter counter method; settings: MCF7, 48 h, read-out: GI; method in brief: as §1
# HT-29 = experiment: Growth inhibition of human HT-29 cells at 10 uM after 48 hrs by coulter counter method; settings: HT-29, 48 h, read-out: GI; method in brief: as §1
# SF-295 = experiment: Growth inhibition of human SF295 cells at 10 uM after 48 hrs by coulter counter method; settings: SF-295, 48 h, read-out: GI; method in brief: as §1
# T47D = experiment: Growth inhibition of human T47D cells at 10 uM after 48 hrs by coulter counter method; settings: read-out: GI; method in brief: as §1
# UACC-62 = experiment: Growth inhibition of human UACC62 cells at 10 uM after 48 hrs by coulter counter method; settings: UACC-62, 48 h, read-out: GI; method in brief: as §1
# NCI/ADR-RES = experiment: Growth inhibition of human NCI/ADR-RES cells at 10 uM after 48 hrs by coulter counter method; settings: read-out: GI; method in brief: as §1
# MOLT-4 = experiment: Growth inhibition of human MOLT4 cells at 10 uM after 48 hrs by coulter counter method; settings: MOLT-4, 48 h, read-out: GI; method in brief: as §1
# 786-0 = experiment: Growth inhibition of human 786-0 cells at 10 uM after 48 hrs by coulter counter method; settings: 786-0, 48 h, read-out: GI; method in brief: as §1
# A549 = experiment: Growth inhibition of human A549 cells at 10 uM after 48 hrs by coulter counter method; settings: A549, 48 h, read-out: GI; method in brief: as §1
# NCI-H322M = experiment: Growth inhibition of human NCI-H322M cells at 10 uM after 48 hrs by coulter counter method; settings: read-out: GI; method in brief: as §1
# TK-10 = experiment: Growth inhibition of human TK10 cells at 10 uM after 48 hrs by coulter counter method; settings: TK-10, 48 h, read-out: GI; method in brief: as §1
# NCI-H522 = experiment: Growth inhibition of human NCI-H522 cells at 10 uM after 48 hrs by coulter counter method; settings: NCI-H522, 48 h, read-out: GI; method in brief: as §1
# NCI-H226 = experiment: Growth inhibition of human NCI-H226 cells at 10 uM after 48 hrs by coulter counter method; settings: NCI-H226, 48 h, read-out: GI; method in brief: as §1
# EKVX = experiment: Growth inhibition of human EKVX cells at 10 uM after 48 hrs by coulter counter method; settings: read-out: GI; method in brief: as §1
# UACC-257 = experiment: Growth inhibition of human UACC257 cells at 10 uM after 48 hrs by coulter counter method; settings: UACC-257, 48 h, read-out: GI; method in brief: as §1
# SR = experiment: Growth inhibition of human SR cells at 10 uM after 48 hrs by coulter counter method; settings: read-out: GI; method in brief: as §1
# ACHN = experiment: Growth inhibition of human ACHN cells at 10 uM after 48 hrs by coulter counter method; settings: read-out: GI; method in brief: as §1
# SK-MEL-2 = experiment: Growth inhibition of human SK-MEL-2 cells at 10 uM after 48 hrs by coulter counter method; settings: SK-MEL-2, 48 h, read-out: GI; method in brief: as §1
# MDA-MB-435 = experiment: Growth inhibition of human MDA-MB-435 cells at 10 uM after 48 hrs by coulter counter method; settings: MDA-MB-435, 48 h, read-out: GI; method in brief: as §1
# KM12 = experiment: Growth inhibition of human KM12 cells at 10 uM after 48 hrs by coulter counter method; settings: KM12, 48 h, read-out: GI; method in brief: as §1
# OVCAR-8 = experiment: Growth inhibition of human OVCAR8 cells at 10 uM after 48 hrs by coulter counter method; settings: OVCAR-8, 48 h, read-out: GI; method in brief: as §1
# CAKI-1 = experiment: Growth inhibition of human Caki1 cells at 10 uM after 48 hrs by coulter counter method; settings: CAKI-1, 48 h, read-out: GI; method in brief: as §1
# BT-549 = experiment: Growth inhibition of human BT549 cells at 10 uM after 48 hrs by coulter counter method; settings: BT-549, 48 h, read-out: GI; method in brief: as §1
# NCI-H23 = experiment: Growth inhibition of human NCI-H23 cells at 10 uM after 48 hrs by coulter counter method; settings: NCI-H23, 48 h, read-out: GI; method in brief: as §1
# LOX IMVI = experiment: Growth inhibition of human LOXIMVI cells at 10 uM after 48 hrs by coulter counter method; settings: read-out: GI; method in brief: as §1
# K562 = experiment: Growth inhibition of human K562 cells at 10 uM after 48 hrs by coulter counter method; settings: K562, 48 h, read-out: GI; method in brief: as §1
# IGROV-1 = experiment: Growth inhibition of human IGROV1 cells at 10 uM after 48 hrs by coulter counter method; settings: IGROV-1, 48 h, read-out: GI; method in brief: as §1
# U-251 = experiment: Growth inhibition of human U251 cells at 10 uM after 48 hrs by coulter counter method; settings: U-251, 48 h, read-out: GI; method in brief: as §1
# PC-3 = experiment: Growth inhibition of human PC3 cells at 10 uM after 48 hrs by coulter counter method; settings: PC-3, 48 h, read-out: GI; method in brief: as §1
compound,measurement,setting,value
O=C1N=C2OC(c3ccccc3)=NN2C1=O,inhibition of growth at 10 µM,MDA-MB-468,< 10%
same,inhibition of growth at 10 µM,HCT-15,< 10%
same,inhibition of growth at 10 µM,SK-MEL-28,< 10%
same,inhibition of growth at 10 µM,HL-60(TB),< 10%
same,inhibition of growth at 10 µM,Malme-3M,< 10%
same,inhibition of growth at 10 µM,SK-MEL-5,< 10%
same,inhibition of growth at 10 µM,SN12C,< 10%
same,inhibition of growth at 10 µM,M14,< 10%
same,inhibition of growth at 10 µM,SNB-19,< 10%
same,inhibition of growth at 10 µM,RPMI-8226,< 10%
same,inhibition of growth at 10 µM,CCRF-CEM,< 10%
same,inhibition of growth at 10 µM,SF-268,< 10%
same,inhibition of growth at 10 µM,SNB-75,< 10%
same,inhibition of growth at 10 µM,A498,< 10%
same,inhibition of growth at 10 µM,HCT-116,< 10%
same,inhibition of growth at 10 µM,UO-31,20.5%
same,inhibition of growth at 10 µM,MCF7,< 10%
same,inhibition of growth at 10 µM,HT-29,< 10%
same,inhibition of growth at 10 µM,SF-295,< 10%
same,inhibition of growth at 10 µM,T47D,< 10%
same,inhibition of growth at 10 µM,UACC-62,< 10%
same,inhibition of growth at 10 µM,NCI/ADR-RES,< 10%
same,inhibition of growth at 10 µM,MOLT-4,< 10%
same,inhibition of growth at 10 µM,786-0,< 10%
same,inhibition of growth at 10 µM,A549,< 10%
same,inhibition of growth at 10 µM,NCI-H322M,12.5%
same,inhibition of growth at 10 µM,TK-10,< 10%
same,inhibition of growth at 10 µM,NCI-H522,< 10%
same,inhibition of growth at 10 µM,NCI-H226,< 10%
same,inhibition of growth at 10 µM,EKVX,< 10%
same,inhibition of growth at 10 µM,UACC-257,15.2%
same,inhibition of growth at 10 µM,SR,< 10%
same,inhibition of growth at 10 µM,ACHN,< 10%
same,inhibition of growth at 10 µM,SK-MEL-2,< 10%
same,inhibition of growth at 10 µM,MDA-MB-435,< 10%
same,inhibition of growth at 10 µM,KM12,< 10%
same,inhibition of growth at 10 µM,OVCAR-8,< 10%
same,inhibition of growth at 10 µM,CAKI-1,< 10%
same,inhibition of growth at 10 µM,BT-549,< 10%
same,inhibition of growth at 10 µM,NCI-H23,< 10%
same,inhibition of growth at 10 µM,LOX IMVI,< 10%
same,inhibition of growth at 10 µM,K562,< 10%
same,inhibition of growth at 10 µM,IGROV-1,< 10%
same,inhibition of growth at 10 µM,U-251,< 10%
same,inhibition of growth at 10 µM,PC-3,< 10%
